Measured values taken from ChEMBL document CHEMBL3352004, “(7-Benzyloxy-2,3-dihydro-1H-pyrrolo[1,2-a]indol-1-yl)acetic Acids as S1P1 Functional Antagonists” (ACS Med Chem Lett, 2014).
In brackets after ≈: the same amount, converted by molar mass.

Biological target: T1, Sphingosine 1-phosphate receptor 1 (Homo sapiens, UniProt P21453)
T1 sequence (P21453 whole entry): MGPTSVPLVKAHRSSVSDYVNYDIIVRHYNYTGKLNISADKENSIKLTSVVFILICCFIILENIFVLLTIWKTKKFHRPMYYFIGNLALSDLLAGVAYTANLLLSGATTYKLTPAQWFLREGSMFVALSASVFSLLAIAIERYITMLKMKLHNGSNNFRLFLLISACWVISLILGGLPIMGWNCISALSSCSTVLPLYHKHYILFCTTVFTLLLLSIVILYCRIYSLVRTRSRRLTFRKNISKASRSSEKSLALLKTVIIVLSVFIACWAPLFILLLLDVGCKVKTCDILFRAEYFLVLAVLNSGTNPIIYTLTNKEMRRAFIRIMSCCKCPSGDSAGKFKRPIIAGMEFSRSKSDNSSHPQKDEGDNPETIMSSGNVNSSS
Experiment: Agonist activity at human S1P1 receptor assessed as cAMP accumulation by HTRF assay
Type: functional
Conditions: not given; call rule not given here
In short: (§1)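 S1P1 engagement measured as cyclase activity in a homogeneous time-resolved fluorescence (HTRF) assay.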
In the case of COc1ccc(COc2ccc3c(c2)cc2n3CCC2CC(=O)O)cc1C#N (racemic), the EC50 is reported as 38 nM.
CC(C)Oc1ccc(COc2ccc3c(c2)cc2n3CCC2CC(=O)O)cc1C#N (stereo in doubt; 19a) gave an EC50 of 0.13 nM.
Molecule CC(C)Oc1ccc(COc2ccc3c(c2)c(Cl)c2n3CC[C@@H]2CC(=O)O)cc1C#N has an EC50 of 0.025 nM.

Biological target: T1, Sphingosine 1-phosphate receptor 1
Experiment: Agonist activity at human S1P1 receptor assessed as cAMP accumulation by HTRF assay relative to S1P
Type: functional
Conditions: not given
Work on COc1ccc(COc2ccc3c(c2)cc2n3CCC2CC(=O)O)cc1C#N (racemic) yielded an Emax of 122%.
CC(C)Oc1ccc(COc2ccc3c(c2)c(Cl)c2n3CC[C@@H]2CC(=O)O)cc1C#N showed an Emax of 94%.

Biological target: T1, Sphingosine 1-phosphate receptor 1
Experiment: Agonist activity at human S1P1 receptor by beta-arrestin recruitment assay
Conditions: not given
With CC(C)Oc1ccc(COc2ccc3c(c2)cc2n3CCC2CC(=O)O)cc1C#N (stereo in doubt; 19a) the EC50 was 11 nM.
For CC(C)Oc1ccc(COc2ccc3c(c2)c(Cl)c2n3CC[C@@H]2CC(=O)O)cc1C#N, the EC50 was 0.63 nM.

Biological target: T1, Sphingosine 1-phosphate receptor 1
Experiment: Agonist activity at human S1P1 receptor by beta-arrestin recruitment assay relative to S1P
Conditions: not given
CC(C)Oc1ccc(COc2ccc3c(c2)c(Cl)c2n3CC[C@@H]2CC(=O)O)cc1C#N showed an Emax of 112%.

Biological target: Sphingosine 1-phosphate receptor 2 (Homo sapiens, UniProt O95136)
Sequence (O95136 whole entry): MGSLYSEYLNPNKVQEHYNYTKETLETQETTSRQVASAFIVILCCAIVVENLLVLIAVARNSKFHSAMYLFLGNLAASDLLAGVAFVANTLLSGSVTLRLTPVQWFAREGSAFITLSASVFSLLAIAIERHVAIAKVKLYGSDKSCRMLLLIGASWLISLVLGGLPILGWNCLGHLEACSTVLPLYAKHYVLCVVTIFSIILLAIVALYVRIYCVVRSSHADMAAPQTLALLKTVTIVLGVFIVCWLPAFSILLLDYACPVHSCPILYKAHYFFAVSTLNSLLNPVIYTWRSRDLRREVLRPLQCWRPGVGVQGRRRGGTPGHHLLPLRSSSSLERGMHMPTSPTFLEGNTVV
Experiment: Agonist activity at human S1P2 receptor by beta-arrestin recruitment assay
Conditions: not given
CC(C)Oc1ccc(COc2ccc3c(c2)cc2n3CCC2CC(=O)O)cc1C#N (stereo in doubt; 19a) showed an EC50 greater than 10 µM.
In the case of CC(C)Oc1ccc(COc2ccc3c(c2)c(Cl)c2n3CC[C@@H]2CC(=O)O)cc1C#N, the EC50 is reported as greater than 10 µM.

Biological target: Sphingosine 1-phosphate receptor 3 (Homo sapiens, UniProt Q99500)
Sequence (Q99500 whole entry): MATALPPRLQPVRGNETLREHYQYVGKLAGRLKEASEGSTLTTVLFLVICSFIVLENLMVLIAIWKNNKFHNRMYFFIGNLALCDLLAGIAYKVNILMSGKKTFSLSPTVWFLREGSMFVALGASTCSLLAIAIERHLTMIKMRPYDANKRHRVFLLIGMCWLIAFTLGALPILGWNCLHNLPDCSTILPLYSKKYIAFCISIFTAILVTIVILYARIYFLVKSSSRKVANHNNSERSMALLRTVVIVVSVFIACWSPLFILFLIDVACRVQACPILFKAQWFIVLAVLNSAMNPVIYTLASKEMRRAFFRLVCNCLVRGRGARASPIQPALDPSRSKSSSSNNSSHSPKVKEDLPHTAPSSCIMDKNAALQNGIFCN
Experiment: Agonist activity at human S1P3 receptor by beta-arrestin recruitment assay
Conditions: not given
CC(C)Oc1ccc(COc2ccc3c(c2)cc2n3CCC2CC(=O)O)cc1C#N (stereo in doubt; 19a) gave an EC50 greater than 10 µM.
CC(C)Oc1ccc(COc2ccc3c(c2)c(Cl)c2n3CC[C@@H]2CC(=O)O)cc1C#N gave an EC50 greater than 10 µM.

Biological target: T2, Sphingosine 1-phosphate receptor 4 (Homo sapiens, UniProt O95977)
T2 sequence (O95977 whole entry): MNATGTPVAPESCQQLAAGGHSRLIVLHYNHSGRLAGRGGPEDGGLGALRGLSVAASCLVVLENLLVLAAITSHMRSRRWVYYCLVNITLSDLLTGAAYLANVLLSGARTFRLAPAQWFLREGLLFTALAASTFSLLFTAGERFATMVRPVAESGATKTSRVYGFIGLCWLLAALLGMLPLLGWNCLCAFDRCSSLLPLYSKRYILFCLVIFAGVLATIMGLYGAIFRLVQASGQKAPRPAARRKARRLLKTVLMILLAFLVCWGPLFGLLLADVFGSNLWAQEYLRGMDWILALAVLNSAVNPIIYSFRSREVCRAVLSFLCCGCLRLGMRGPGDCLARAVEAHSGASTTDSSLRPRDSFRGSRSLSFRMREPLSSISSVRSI
Experiment: Agonist activity at human S1P4 receptor by beta-arrestin recruitment assay
Conditions: not given
CC(C)Oc1ccc(COc2ccc3c(c2)cc2n3CCC2CC(=O)O)cc1C#N (stereo in doubt; 19a) showed an EC50 greater than 10 µM.
In the case of CC(C)Oc1ccc(COc2ccc3c(c2)c(Cl)c2n3CC[C@@H]2CC(=O)O)cc1C#N, the EC50 is reported as 8.6 µM.

Biological target: T3, Sphingosine 1-phosphate receptor 4 (Homo sapiens) (UniProt O95977)
T3 sequence (whole entry): T2 sequence (O95977 whole entry)
Experiment: Agonist activity at human S1P4 receptor by beta-arrestin recruitment assay relative to S1P
Conditions: not given
CC(C)Oc1ccc(COc2ccc3c(c2)c(Cl)c2n3CC[C@@H]2CC(=O)O)cc1C#N gave an Emax of 85%.

Biological target: T4, Sphingosine 1-phosphate receptor 5 (Homo sapiens, UniProt Q9H228)
T4 sequence (Q9H228 whole entry): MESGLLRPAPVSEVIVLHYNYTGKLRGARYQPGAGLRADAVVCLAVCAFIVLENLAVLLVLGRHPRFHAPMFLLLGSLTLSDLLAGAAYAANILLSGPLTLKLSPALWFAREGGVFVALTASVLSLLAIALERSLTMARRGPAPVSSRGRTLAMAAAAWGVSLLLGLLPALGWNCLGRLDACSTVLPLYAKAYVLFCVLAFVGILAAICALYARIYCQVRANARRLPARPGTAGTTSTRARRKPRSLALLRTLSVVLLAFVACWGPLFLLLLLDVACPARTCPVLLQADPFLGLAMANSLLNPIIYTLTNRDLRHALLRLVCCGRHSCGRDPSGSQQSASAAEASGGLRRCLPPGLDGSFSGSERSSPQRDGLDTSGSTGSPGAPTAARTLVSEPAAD
Experiment: Agonist activity at human S1P5 receptor by beta-arrestin recruitment assay
Conditions: not given
For CC(C)Oc1ccc(COc2ccc3c(c2)cc2n3CCC2CC(=O)O)cc1C#N (stereo in doubt; 19a), the EC50 was 410 nM.
Molecule CC(C)Oc1ccc(COc2ccc3c(c2)c(Cl)c2n3CC[C@@H]2CC(=O)O)cc1C#N has an EC50 of 47 nM.

Biological target: T4, Sphingosine 1-phosphate receptor 5
Experiment: Agonist activity at human S1P5 receptor by beta-arrestin recruitment assay relative to S1P
Conditions: not given
In the case of CC(C)Oc1ccc(COc2ccc3c(c2)c(Cl)c2n3CC[C@@H]2CC(=O)O)cc1C#N, the Emax is reported as 84%.

Test system: not listed separately
Experiment: Systemic clearance in Sprague-Dawley rat at 1 mg/kg, iv
Type: ADME, organism-based
Design: dose 1 mg/kg, route intravenous
Conditions: in vivo
In the case of CC(C)Oc1ccc(COc2ccc3c(c2)cc2n3CCC2CC(=O)O)cc1C#N (stereo in doubt; 19a), the clearance is reported as 2.18 mL/min/kg.
With CC(C)Oc1ccc(COc2ccc3c(c2)c(Cl)c2n3CC[C@@H]2CC(=O)O)cc1C#N the clearance was 3.2 mL/min/kg.

Test system: not listed separately
Experiment: Volume of distribution at steady state in Sprague-Dawley rat at 1 mg/kg, iv
Type: ADME, organism-based
Design: dose 1 mg/kg, route intravenous
Conditions: in vivo, read-out: Vdss
For CC(C)Oc1ccc(COc2ccc3c(c2)cc2n3CCC2CC(=O)O)cc1C#N (stereo in doubt; 19a), the Vd was 0.732 L/kg.
CC(C)Oc1ccc(COc2ccc3c(c2)c(Cl)c2n3CC[C@@H]2CC(=O)O)cc1C#N showed a Vd of 0.9 L/kg.

Test system: not listed separately
Experiment: Cmax in Sprague-Dawley rat at 1 mg/kg, po
Type: ADME, organism-based
Design: dose 1 mg/kg, route oral
Conditions: in vivo
With CC(C)Oc1ccc(COc2ccc3c(c2)cc2n3CCC2CC(=O)O)cc1C#N (stereo in doubt; 19a) the Cmax was 569 ng/mL.
In the case of CC(C)Oc1ccc(COc2ccc3c(c2)c(Cl)c2n3CC[C@@H]2CC(=O)O)cc1C#N, the Cmax is reported as 618 ng/mL.

Test system: not listed separately
Experiment: Tmax in Sprague-Dawley rat at 1 mg/kg, po
Type: ADME, organism-based
Design: dose 1 mg/kg, route oral
Conditions: in vivo
Work on CC(C)Oc1ccc(COc2ccc3c(c2)cc2n3CCC2CC(=O)O)cc1C#N (stereo in doubt; 19a) yielded a Tmax of 2 h.
With CC(C)Oc1ccc(COc2ccc3c(c2)c(Cl)c2n3CC[C@@H]2CC(=O)O)cc1C#N the Tmax was 4 h.

Test system: not listed separately
Experiment: AUC (0 to infinity) in Sprague-Dawley rat at 1 mg/kg, iv or at 1 mg/kg, po
Type: ADME, organism-based
Conditions: plasma
With CC(C)Oc1ccc(COc2ccc3c(c2)cc2n3CCC2CC(=O)O)cc1C#N (stereo in doubt; 19a) the AUC(0-inf) was 3990 ng·h/mL.
Molecule CC(C)Oc1ccc(COc2ccc3c(c2)c(Cl)c2n3CC[C@@H]2CC(=O)O)cc1C#N has an AUC(0-inf) of 4210 ng·h/mL.

Test system: not listed separately
Experiment: Elimination half life in Sprague-Dawley rat at 1 mg/kg, po
Type: ADME, organism-based
Design: dose 1 mg/kg, route oral
Conditions: in vivo, read-out: beta t1/2 (converted)
CC(C)Oc1ccc(COc2ccc3c(c2)cc2n3CCC2CC(=O)O)cc1C#N (stereo in doubt; 19a) showed a half-life of 239 min.
For CC(C)Oc1ccc(COc2ccc3c(c2)c(Cl)c2n3CC[C@@H]2CC(=O)O)cc1C#N, the half-life was 206 min.

Test system: not listed separately
Experiment: Oral bioavailability in Sprague-Dawley rat at 1 mg/kg
Type: ADME, organism-based
Conditions: in vivo
With CC(C)Oc1ccc(COc2ccc3c(c2)cc2n3CCC2CC(=O)O)cc1C#N (stereo in doubt; 19a) the bioavailability was 49.8%.
CC(C)Oc1ccc(COc2ccc3c(c2)c(Cl)c2n3CC[C@@H]2CC(=O)O)cc1C#N showed a bioavailability of 76.4%.

Test system: not listed separately
Experiment: Ratio of drug level in brain to plasma in Sprague-Dawley rat
Type: ADME
Conditions: read-out: BPR
In short: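 Abbreviated rat CNS distribution: a single 1.0 mg/kg oral dose, with brain and plasma drug levels measured over 6 h. Brain-to-plasma ratio derived from these levels.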
CC(C)Oc1ccc(COc2ccc3c(c2)cc2n3CCC2CC(=O)O)cc1C#N (stereo in doubt; 19a) showed a Kp of 0.016.
Work on CC(C)Oc1ccc(COc2ccc3c(c2)c(Cl)c2n3CC[C@@H]2CC(=O)O)cc1C#N yielded a Kp of 0.09.

Species on record: Rattus norvegicus
Experiment: Reduction in lymphocyte count in Sprague-Dawley rat
Type: functional, organism-based
Conditions: not given
In short: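 A PK/PD model relating plasma drug concentration to circulating lymphocyte counts was used to derive the plasma concentration that reduces lymphocytes by 50% (LL IC50, ng/mL).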
Molecule CC(C)Oc1ccc(COc2ccc3c(c2)cc2n3CCC2CC(=O)O)cc1C#N (stereo in doubt; 19a) has an IC50 of 0.21 µg/mL (≈ 0.519 µM).
Work on CC(C)Oc1ccc(COc2ccc3c(c2)c(Cl)c2n3CC[C@@H]2CC(=O)O)cc1C#N yielded an IC50 of 0.0104 µg/mL (≈ 0.0237 µM).

Biological target: Sphingosine 1-phosphate receptor 1 (Mus musculus, UniProt O08530)
Sequence (O08530 whole entry): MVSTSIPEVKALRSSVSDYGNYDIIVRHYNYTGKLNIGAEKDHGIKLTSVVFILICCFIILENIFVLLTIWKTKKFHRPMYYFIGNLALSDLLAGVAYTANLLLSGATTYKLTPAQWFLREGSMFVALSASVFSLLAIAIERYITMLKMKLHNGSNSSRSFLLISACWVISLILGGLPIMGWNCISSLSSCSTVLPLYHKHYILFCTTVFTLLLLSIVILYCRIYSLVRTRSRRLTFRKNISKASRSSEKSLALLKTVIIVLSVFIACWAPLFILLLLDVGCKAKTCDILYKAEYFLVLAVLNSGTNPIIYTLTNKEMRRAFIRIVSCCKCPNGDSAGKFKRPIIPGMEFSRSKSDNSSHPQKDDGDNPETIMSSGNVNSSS
Experiment: Agonist activity at mouse S1P1 receptor assessed as cAMP accumulation by HTRF assay
Type: functional
Conditions: not given
In short: as §1
CC(C)Oc1ccc(COc2ccc3c(c2)c(Cl)c2n3CC[C@@H]2CC(=O)O)cc1C#N gave an EC50 of 0.05 nM.

Biological target: Sphingosine 1-phosphate receptor 1 (Mus musculus) (UniProt O08530)
Sequence (O08530 whole entry): as above
Experiment: Agonist activity at mouse S1P1 receptor assessed as cAMP accumulation by HTRF assay relative to S1P
Type: functional
Conditions: not given
CC(C)Oc1ccc(COc2ccc3c(c2)c(Cl)c2n3CC[C@@H]2CC(=O)O)cc1C#N gave an Emax of 104%.

Biological target: Sphingosine 1-phosphate receptor 1 (Rattus norvegicus, UniProt P48303)
Sequence (P48303 whole entry): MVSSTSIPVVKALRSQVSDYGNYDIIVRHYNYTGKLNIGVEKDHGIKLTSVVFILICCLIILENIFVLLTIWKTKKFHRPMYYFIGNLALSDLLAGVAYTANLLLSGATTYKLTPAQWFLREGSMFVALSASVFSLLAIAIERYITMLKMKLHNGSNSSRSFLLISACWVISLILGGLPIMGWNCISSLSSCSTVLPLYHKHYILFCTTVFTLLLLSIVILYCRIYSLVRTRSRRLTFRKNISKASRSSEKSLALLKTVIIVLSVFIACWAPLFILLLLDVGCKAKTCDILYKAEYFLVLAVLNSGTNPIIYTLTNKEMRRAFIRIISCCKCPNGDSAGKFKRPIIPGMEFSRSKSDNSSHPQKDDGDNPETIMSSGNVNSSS
Experiment: Agonist activity at rat S1P1 receptor assessed as cAMP accumulation by HTRF assay
Type: functional
Conditions: not given
In short: as §1
With CC(C)Oc1ccc(COc2ccc3c(c2)c(Cl)c2n3CC[C@@H]2CC(=O)O)cc1C#N the EC50 was 0.072 nM.

Biological target: Sphingosine 1-phosphate receptor 1 (Rattus norvegicus) (UniProt P48303)
Sequence (P48303 whole entry): as above
Experiment: Agonist activity at rat S1P1 receptor assessed as cAMP accumulation by HTRF assay relative to S1P
Type: functional
Conditions: not given
Molecule CC(C)Oc1ccc(COc2ccc3c(c2)c(Cl)c2n3CC[C@@H]2CC(=O)O)cc1C#N has an Emax of 93%.

Biological target: Sphingosine-1-phosphate receptor 1 (Canis lupus familiaris, UniProt W5VNF7)
Sequence (W5VNF7 whole entry): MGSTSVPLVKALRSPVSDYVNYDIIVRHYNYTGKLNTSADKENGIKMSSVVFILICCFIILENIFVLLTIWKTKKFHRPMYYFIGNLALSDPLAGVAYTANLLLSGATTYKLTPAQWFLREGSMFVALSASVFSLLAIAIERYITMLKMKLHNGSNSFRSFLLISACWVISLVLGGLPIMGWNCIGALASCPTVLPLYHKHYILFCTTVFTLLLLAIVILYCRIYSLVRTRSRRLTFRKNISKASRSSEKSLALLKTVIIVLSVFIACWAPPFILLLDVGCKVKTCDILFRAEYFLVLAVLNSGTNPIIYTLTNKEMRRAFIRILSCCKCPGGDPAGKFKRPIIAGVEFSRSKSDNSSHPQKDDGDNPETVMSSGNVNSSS
Experiment: Agonist activity at dog S1P1 receptor assessed as cAMP accumulation by HTRF assay
Type: functional
Conditions: not given
In short: as §1
In the case of CC(C)Oc1ccc(COc2ccc3c(c2)c(Cl)c2n3CC[C@@H]2CC(=O)O)cc1C#N, the EC50 is reported as 0.049 nM.

Biological target: Sphingosine-1-phosphate receptor 1 (Canis lupus familiaris) (UniProt W5VNF7)
Sequence (W5VNF7 as listed by the source): as the sequence (W5VNF7 whole entry) above
Experiment: Agonist activity at dog S1P1 receptor assessed as cAMP accumulation by HTRF assay relative to S1P
Type: functional
Conditions: not given
CC(C)Oc1ccc(COc2ccc3c(c2)c(Cl)c2n3CC[C@@H]2CC(=O)O)cc1C#N gave an Emax of 66%.

Biological target: Sphingosine 1-phosphate receptor 1 (Macaca mulatta, UniProt H9EUW9)
Sequence (H9EUW9 whole entry): as the sequence (P21453 whole entry) above, with P3S, H12L, I37T, K41R, S189P, I241M, E365D counted along it
Experiment: Agonist activity at monkey S1P1 receptor assessed as cAMP accumulation by HTRF assay
Type: functional
Conditions: not given
In short: as §1
CC(C)Oc1ccc(COc2ccc3c(c2)c(Cl)c2n3CC[C@@H]2CC(=O)O)cc1C#N showed an EC50 of 0.038 nM.

Biological target: Sphingosine 1-phosphate receptor 1 (Macaca mulatta) (UniProt H9EUW9)
Sequence (H9EUW9 as listed by the source): as the sequence (P21453 whole entry) above, with P3S, H12L, I37T, K41R, S189P, I241M, E365D counted along it
Experiment: Agonist activity at monkey S1P1 receptor assessed as cAMP accumulation by HTRF assay relative to S1P
Type: functional
Conditions: not given
In the case of CC(C)Oc1ccc(COc2ccc3c(c2)c(Cl)c2n3CC[C@@H]2CC(=O)O)cc1C#N, the Emax is reported as 96%.

Biological target: Voltage-gated inwardly rectifying potassium channel KCNH2 (Homo sapiens, UniProt Q12809)
Sequence (Q12809 whole entry): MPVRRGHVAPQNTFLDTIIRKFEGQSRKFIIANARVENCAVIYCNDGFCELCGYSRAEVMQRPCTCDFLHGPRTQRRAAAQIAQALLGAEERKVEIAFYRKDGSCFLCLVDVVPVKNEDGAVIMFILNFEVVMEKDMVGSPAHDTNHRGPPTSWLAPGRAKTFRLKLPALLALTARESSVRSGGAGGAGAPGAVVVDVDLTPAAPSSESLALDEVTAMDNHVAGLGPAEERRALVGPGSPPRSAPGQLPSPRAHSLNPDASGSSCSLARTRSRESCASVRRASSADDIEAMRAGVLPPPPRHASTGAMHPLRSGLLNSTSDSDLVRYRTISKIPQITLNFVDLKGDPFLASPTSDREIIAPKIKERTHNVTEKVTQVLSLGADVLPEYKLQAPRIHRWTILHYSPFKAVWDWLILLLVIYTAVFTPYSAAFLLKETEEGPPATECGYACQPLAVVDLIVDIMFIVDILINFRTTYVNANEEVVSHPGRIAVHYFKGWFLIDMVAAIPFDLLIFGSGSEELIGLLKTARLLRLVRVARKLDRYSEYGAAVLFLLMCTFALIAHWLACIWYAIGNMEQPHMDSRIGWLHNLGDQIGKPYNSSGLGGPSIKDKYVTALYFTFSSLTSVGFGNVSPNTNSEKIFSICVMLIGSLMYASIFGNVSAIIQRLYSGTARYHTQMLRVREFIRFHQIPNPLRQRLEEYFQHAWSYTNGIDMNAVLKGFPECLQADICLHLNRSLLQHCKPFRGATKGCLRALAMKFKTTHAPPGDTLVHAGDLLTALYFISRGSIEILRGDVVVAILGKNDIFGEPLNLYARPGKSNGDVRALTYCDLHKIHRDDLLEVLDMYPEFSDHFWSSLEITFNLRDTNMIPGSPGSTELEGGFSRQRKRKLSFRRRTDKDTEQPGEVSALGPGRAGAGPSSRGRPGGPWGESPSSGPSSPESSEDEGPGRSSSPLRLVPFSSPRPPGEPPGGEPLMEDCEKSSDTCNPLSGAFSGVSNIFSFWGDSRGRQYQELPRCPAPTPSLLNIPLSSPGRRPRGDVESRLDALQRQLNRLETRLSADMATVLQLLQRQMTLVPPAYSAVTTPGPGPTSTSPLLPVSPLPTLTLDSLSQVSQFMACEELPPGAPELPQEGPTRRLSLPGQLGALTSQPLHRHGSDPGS
Experiment: Binding affinity to human ERG
Conditions: not given
For CC(C)Oc1ccc(COc2ccc3c(c2)c(Cl)c2n3CC[C@@H]2CC(=O)O)cc1C#N, the Activity was “Not Active”.

Species on record: Rattus norvegicus
Experiment: Toxicity in telemeterized rat assessed as effect on cardiovascular function
Type: organism-based, Heart
Conditions: in vivo
In the case of CC(C)Oc1ccc(COc2ccc3c(c2)c(Cl)c2n3CC[C@@H]2CC(=O)O)cc1C#N, the Activity is reported as “Non-toxic”.

Biological target: Cytochrome P450 2C9 (Homo sapiens, UniProt P11712)
Sequence (P11712 whole entry): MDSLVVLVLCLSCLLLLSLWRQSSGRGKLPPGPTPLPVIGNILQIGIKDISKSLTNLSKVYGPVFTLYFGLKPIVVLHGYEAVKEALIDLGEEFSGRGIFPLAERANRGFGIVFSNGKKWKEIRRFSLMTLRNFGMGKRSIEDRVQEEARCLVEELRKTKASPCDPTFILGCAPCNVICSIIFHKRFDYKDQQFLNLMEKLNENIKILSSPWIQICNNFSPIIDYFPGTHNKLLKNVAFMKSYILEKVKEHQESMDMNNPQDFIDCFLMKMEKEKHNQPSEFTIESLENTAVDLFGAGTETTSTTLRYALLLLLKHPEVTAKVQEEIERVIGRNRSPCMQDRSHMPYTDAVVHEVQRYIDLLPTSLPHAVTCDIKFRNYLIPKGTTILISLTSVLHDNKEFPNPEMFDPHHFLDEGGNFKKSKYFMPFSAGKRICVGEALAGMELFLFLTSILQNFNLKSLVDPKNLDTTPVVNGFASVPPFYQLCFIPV
Experiment: Inhibition of CYP2C9 (unknown origin)
Type: ADME
Conditions: not given
CC(C)Oc1ccc(COc2ccc3c(c2)c(Cl)c2n3CC[C@@H]2CC(=O)O)cc1C#N gave an IC50 of 8.5 µM.

Biological target: P2Y purinoceptor (Rattus norvegicus)
Experiment: Binding affinity to P2Y purinoceptor (rat) by [35S]dATPalphaS competitive binding assay
Conditions: read-out: IC50
For CC(C)Oc1ccc(COc2ccc3c(c2)c(Cl)c2n3CC[C@@H]2CC(=O)O)cc1C#N, the IC50 was 390 nM.
